Data set [1] deals with T1, Transcriptional activator protein TraR (Agrobacterium tumefaciens, UniProt P33905).
T1 sequence (P33905 whole entry): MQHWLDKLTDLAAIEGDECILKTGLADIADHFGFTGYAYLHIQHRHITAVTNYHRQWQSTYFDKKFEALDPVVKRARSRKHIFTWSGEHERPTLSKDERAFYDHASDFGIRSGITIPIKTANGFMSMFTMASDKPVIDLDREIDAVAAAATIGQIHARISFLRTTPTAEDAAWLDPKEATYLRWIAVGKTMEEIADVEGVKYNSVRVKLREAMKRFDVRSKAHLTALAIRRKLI
As to the kind of experiment: Antagonist activity at Agrobacterium tumefaciens WCF (pCF372) TraR assessed as inhibition of OOHL-induced quorum sensing activation after 8 hrs by beta-galactosidase reporter gene assay. Background: A reporter such as luciferase makes a cellular process visible.

Data set [2] deals with T2, Transcriptional activator protein TraR (Agrobacterium tumefaciens) (UniProt P33905).
T2 sequence (whole entry): T1 sequence (P33905 whole entry)
The data set can be described thus: Antagonist activity at Agrobacterium tumefaciens WCF (pCF372) TraR assessed as inhibition of […]-induced quorum sensing activation at 10 uM after 8 hrs by beta-galactosidase reporter gene assay relative to untreated control. It is filed as functional.

Data set [3] relates to Escherichia coli DH5[alpha]. As to the kind of experiment: Antagonist activity at Escherichia coli DH5alpha (pJN105L + pSC11) LasR assessed as inhibition of OdDHL-induced quorum sensing activation at 10 uM after 8 hrs by beta-galactosidase reporter gene assay relative to untreated control. It is filed as functional.
The target of data set [4] is T3, Transcriptional activator protein LuxR (Aliivibrio fischeri, UniProt P12746).
T3 sequence (P12746 whole entry): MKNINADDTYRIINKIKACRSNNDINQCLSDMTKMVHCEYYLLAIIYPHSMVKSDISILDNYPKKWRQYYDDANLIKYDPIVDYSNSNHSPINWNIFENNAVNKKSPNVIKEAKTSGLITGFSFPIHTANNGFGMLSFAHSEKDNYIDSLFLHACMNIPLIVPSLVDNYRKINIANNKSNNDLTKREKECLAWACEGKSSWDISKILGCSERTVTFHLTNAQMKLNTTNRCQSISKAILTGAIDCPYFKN
As to the kind of experiment: Antagonist activity at Vibrio fischeri ESI 114 (delta-LuxI) LuxR assessed as inhibition of OHHL-induced quorum sensing activation after 8 hrs by […].

The next data set relates to Aliivibrio fischeri. As to the kind of experiment: Growth inhibition of Vibrio fischeri ESI 114 (delta-LuxI) at 10 uM after 4 to 16 hrs. Format: organism-based. The following applies: in vivo. The method in brief: (§1)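 Bacterial growth was monitored over the reporter gene assay time course (4–16 h) with compounds at 10 µM.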
The target in data set [5] is T4, Transcriptional activator protein LuxR (Aliivibrio fischeri) (UniProt P12746).
T4 sequence (whole entry): T3 sequence (P12746 whole entry)
The data set can be described thus: Agonist activity at Vibrio fischeri ESI 114 (delta-LuxI) LuxR at 10 uM after 8 hrs by […] relative to […]. It is filed as functional. The method in brief: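 V. fischeri ESI 114 lacking LuxI synthase but keeping its native lux operon; LuxR activity read as luminescence. Compounds were screened at 10 µM alone, without native AHL. Signal was normalized to the native-ligand positive control.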

Data set [6] concerns Escherichia coli DH5[alpha]. The data set can be described thus: Agonist activity at Escherichia coli DH5alpha (pJN105L + pSC11) LasR at 10 uM after 8 hrs by beta-galactosidase reporter gene assay relative to OdDHL. Format: functional.
Data set [7] has as its target T2, Transcriptional activator protein TraR (Agrobacterium tumefaciens). As to the kind of experiment: Agonist activity at Agrobacterium tumefaciens WCF (pCF372) TraR at 10 uM after 8 hrs by beta-galactosidase reporter gene assay relative to […]. Format: functional.
Data set [8] relates to Agrobacterium tumefaciens. As to the kind of experiment: Growth inhibition of Agrobacterium tumefaciens WCF (pCF372) at 10 uM after 4 to 16 hrs. It is filed as organism-based. The following applies: in vivo. The procedure, abridged:
as §1

Data set [9] has as its target T4, Transcriptional activator protein LuxR (Aliivibrio fischeri). The data set can be described thus: Antagonist activity at Vibrio fischeri ESI 114 (delta-LuxI) LuxR assessed as inhibition of […]-induced quorum sensing activation at 10 uM after 8 hrs by […] relative to untreated control. Format: functional.
The target in data set [10] is T5, Transcriptional activator protein LasR (Pseudomonas aeruginosa (strain ATCC 15692 / PAO1 / 1C / PRS 101 / LMG12228)) (UniProt P25084).
T5 sequence (whole entry): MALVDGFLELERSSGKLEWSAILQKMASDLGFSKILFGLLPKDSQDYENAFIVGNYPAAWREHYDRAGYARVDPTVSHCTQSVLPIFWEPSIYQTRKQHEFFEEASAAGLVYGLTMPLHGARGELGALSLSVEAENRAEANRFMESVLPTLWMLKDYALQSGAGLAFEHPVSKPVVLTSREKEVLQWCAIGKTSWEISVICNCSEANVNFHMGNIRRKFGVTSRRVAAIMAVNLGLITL
As to the kind of experiment: Agonist activity at Pseudomonas aeruginosa PAO1 MW1 (pUM15) LasR at 10 uM after 8 hrs by YFP fluorescence reporter gene assay relative to OdDHL.

For data set [11], the target named is T5, Transcriptional activator protein LasR (Pseudomonas aeruginosa (strain ATCC 15692 / PAO1 / 1C / PRS 101 / LMG12228)). As to the kind of experiment: Antagonist activity at Pseudomonas aeruginosa PAO1 MW1 (pUM15) LasR assessed as inhibition of OdDHL-induced quorum sensing activation at 10 uM after 8 hrs by […] relative to untreated control. Format: functional. The method in brief: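 P. aeruginosa PAO1 MW1 (pUM15) lacks functional LasI and carries a LasR-responsive promoter driving YFP, so fluorescence is the read-out. Compounds were tested at 10 µM. […] Background from wells with no compound or AHL was subtracted. Assays were done in triplicate.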

A short description of data set [12]: Antagonist activity at Escherichia coli DH5alpha (pJN105L + pSC11) LasR assessed as inhibition of OdDHL-induced quorum sensing activation after 8 hrs by beta-galactosidase reporter gene assay. Format: functional, Escherichia coli DH5[alpha].
Another data set relates to Pseudomonas aeruginosa. As to the kind of experiment: Growth inhibition of Pseudomonas aeruginosa PAO1 MW1 (pUM15) at 10 uM after 4 to 16 hrs. Format: organism-based. The following applies: in vivo. The method in brief: as §1
The subject of the next data set is Escherichia coli. The data set can be described thus: Growth inhibition of Escherichia coli DH5alpha (pJN105L + pSC11) at 10 uM after 4 to 16 hrs. It is filed as organism-based, DH5[alpha]. To be noted: in vivo. The procedure, abridged: as §1
The nature of data set [13]: Hydrolytic stability of the compound in Luria-Bertani medium containing Pseudomonas aeruginosa PA01 MW1 (pUM15) assessed as half life by measuring YFP fluorescence. It is filed as physicochemical.
Data set [14] addresses T1, Transcriptional activator protein TraR. The data set can be described thus: Agonist activity at Agrobacterium tumefaciens WCF (pCF372) TraR after 8 hrs by beta-galactosidase reporter gene assay relative to OOHL.
The nature of data set [15]: Agonist activity at Escherichia coli DH5alpha (pJN105L + pSC11) LasR after 8 hrs by beta-galactosidase reporter gene assay relative to OdDHL. Format: functional, Escherichia coli DH5[alpha].
Data set [16] addresses T6, Transcriptional activator protein LasR (Pseudomonas aeruginosa (strain ATCC 15692 / PAO1 / 1C / PRS 101 / LMG12228), UniProt P25084).
T6 sequence (P25084 whole entry): T5 sequence (whole entry)
The data set can be described thus: Agonist activity at Pseudomonas aeruginosa PAO1 MW1 (pUM15) LasR after 8 hrs by YFP fluorescence reporter gene assay relative to OdDHL.

Data set [17] deals with T3, Transcriptional activator protein LuxR. As to the kind of experiment: Agonist activity at Vibrio fischeri ESI 114 (delta-LuxI) LuxR after 8 hrs by […] relative to […]. It is filed as functional.
Data set [18] addresses T6, Transcriptional activator protein LasR. As to the kind of experiment: Agonist activity at Pseudomonas aeruginosa PAO1 MW1 (pUM15) LasR assessed as quorum sensing activation after 8 hrs by […].

Molecules are shown by their SMILES.

As for `CCCCCCC(=O)N[C@H]1CCSC1=O`, the results for the IC50 in data set [1], in [4] and in data set [12] were 10000 nM, 310 nM and 790 nM, respectively. For the same compound, the inhibition is 78% in data set [2], 78% in data set [3], 78% in data set [9] and -8% in data set [11]. Besides, the Activity result in the data set on Aliivibrio fischeri is “Non-toxic”; in [5] it was 0%; in data set [6] it was 8%; in [7], 0%; in data set [8] it was “Non-toxic”; in data set [10], 0%. Further, the Activity entry in the data set on Pseudomonas aeruginosa and with Escherichia coli was “Non-toxic” each time.

Take `CCCCCCCCCC(=O)CC(=O)N[C@H]1CCOC1=O`: the half-life in [13] is 48.2 h.

In [14], `CCCCCC(=O)CC(=O)N[C@H]1CCSC1=O` came in with an EC50 of 20000 nM. For the same compound, the IC50 in data set [4] is 350 nM. Moreover, the Activity entry in the data set on Aliivibrio fischeri was “Non-toxic”; in data set [5], 0%; in [7], 50%; in data set [8], “Non-toxic”; in [10], 3%; with Pseudomonas aeruginosa it was “Non-toxic”. Also, the Activity entry in the data set with Escherichia coli was “Non-toxic”. Further, the inhibition in data set [9] is 99%; in data set [11] it was -8%.

Turning to `CCCCCCCCCCCC(=O)N[C@H]1CCSC1=O`, the inhibition is 6% in data set [2] and 57% in [9]. Also, the EC50 is 1900 nM in data set [15] and 21000 nM in data set [16]. The Activity entry was “Non-toxic” in the data set on Aliivibrio fischeri; 0% in data set [5]; 94% in data set [6]; 0% in data set [7]; “Non-toxic” in [8]; 42% in [10]. The Activity result with Pseudomonas aeruginosa and in the data set with Escherichia coli was “Non-toxic” in each case.

As to `O=C(CCc1cc2ccccc2[nH]1)N[C@H]1CCSC1=O`, the inhibition in data set [3] is 16%; in data set [9] it was 68%; in [11], -7%. Also, in [15], the EC50 was found to be 1800 nM. Moreover, the Activity entry was “Non-toxic” with Aliivibrio fischeri; 0% in data set [5]; 4% in data set [6]; 0% in [7]; “Non-toxic” in [8]; 10% in data set [10]. Besides, the Activity entry in the data set with Pseudomonas aeruginosa and with Escherichia coli was “Non-toxic” each time.

In the case of `CCCCCCCCCC(=O)CC(=O)N[C@H]1CCSC1=O`, the half-life in data set [13] is 82.3 h. The inhibition turned out to be 92% in [2] and 99% in data set [9]. Further, the IC50 in [4] stood at 450 nM. In addition, the EC50 in data set [15] was 92 nM. Also, the Activity entry was “Non-toxic” in the data set with Aliivibrio fischeri; 0% in data set [5]; 94% in data set [6]; 1% in data set [7]; “Non-toxic” in data set [8]; 88% in [10]. The Activity entry in the data set on Pseudomonas aeruginosa and in the data set on Escherichia coli was “Non-toxic” in each case.

For the compound `O=C(Cc1cccc([N+](=O)[O-])c1)N[C@H]1CCSC1=O`, the inhibition in [2] was 33%; in data set [9] it was 19%; in [11], -7%. The EC50 in [15] stood at 4100 nM; in data set [17], 11000 nM. For the same compound, the Activity entry is “Non-toxic” with Aliivibrio fischeri; 21% in data set [5]; 82% in data set [6]; 1% in data set [7]; “Non-toxic” in data set [8]; 5% in [10]. Besides, the Activity result in the data set on Pseudomonas aeruginosa and in the data set with Escherichia coli was “Non-toxic” in each case.

For `CCCC(=O)CC(=O)N[C@H]1CCSC1=O`, the IC50 in data set [1] was determined as 3200 nM. In addition, the inhibition in data set [2] worked out at 93%; in data set [9] it was 62%. Besides, the EC50 in data set [15] worked out at 130 nM; in data set [18], 13000 nM; in data set [16] it was 13000 nM. Also, the Activity result in the data set on Aliivibrio fischeri was “Non-toxic”; in data set [5], 0%; in data set [6], 96%; in [7], 1%; in [8], “Non-toxic”; in data set [10], 76%. Moreover, the Activity entry in the data set on Pseudomonas aeruginosa and with Escherichia coli was “Non-toxic” each time.

Take `CCCCCCCC(=O)N[C@H]1CCSC1=O`: the inhibition was 99% in data set [2], 64% in data set [3], 80% in data set [9] and -7% in [11]. The IC50 in [4] was 130 nM; in [12], 140 nM. Also, the Activity result in the data set with Aliivibrio fischeri is “Non-toxic”; in data set [5] it was 0%; in [6], 85%; in data set [7], 0%; in [8] it was “Non-toxic”; in data set [10], 0%. The Activity entry in the data set on Pseudomonas aeruginosa and in the data set with Escherichia coli was “Non-toxic” each time.

In general, IC50 refers to the concentration that inhibits the measured activity by half. Usually inhibition stands for the relative decrease from the control value, in per cent. By half-life is commonly meant how long it takes for the measured level to halve. For orientation: EC50 means the concentration needed to bring the measured effect to its halfway point.

(Values after ChEMBL document CHEMBL1811864 (Bioorg Med Chem, 2011).)
